Compounds with a hit are over-represented: about 4.8% of the library has one in this group of screens.
NLRP3 yeast inh – inhibitors of NALP3 inflammasome in yeast; Yeast reconstituted NLRP3/ASC/caspase-1, beta-gal luminescence, 24 h; inhibition, % at 10 µM; 330,000 compounds, 0.39% hits; AID 2825;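 active = inhibition of 50% or more; inactive = inhibition below 50%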;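 also: plate controls were induced DMSO wells for no effect and uninduced yeast grown without galactose for full effect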
ATG4B inhibitor – blocks human ATG4B protease cleavage of LC3 substrate | ATG4B cleavage of LC3-PLA2, NBD-HPC fluorescence, 1 h | inhibition, % at 8.33 µM | Q9Y4P1 | 340,000 compounds, 0.51% hits | AID 504462; in the data active = inhibition above about 40%
Target sequence (Q9Y4P1 whole entry, looked up): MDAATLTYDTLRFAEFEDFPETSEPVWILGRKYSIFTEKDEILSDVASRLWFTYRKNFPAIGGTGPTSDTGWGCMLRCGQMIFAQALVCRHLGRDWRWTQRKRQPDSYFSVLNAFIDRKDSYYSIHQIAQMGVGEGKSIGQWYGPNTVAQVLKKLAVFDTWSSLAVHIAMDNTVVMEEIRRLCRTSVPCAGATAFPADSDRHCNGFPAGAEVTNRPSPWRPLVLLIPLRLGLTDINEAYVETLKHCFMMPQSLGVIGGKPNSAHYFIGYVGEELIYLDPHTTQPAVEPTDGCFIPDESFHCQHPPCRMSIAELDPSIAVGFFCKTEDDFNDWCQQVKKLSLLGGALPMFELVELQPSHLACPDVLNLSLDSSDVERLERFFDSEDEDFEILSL
UCH37 DUB inh – inhibitors of human deubiquitinating enzyme UCH37; Q9Y5K5; AID 588478; inhibition, % (concentration not given with the values); purified proteasome/UCH37, Ub-AMC cleavage fluorescence; 330,000 compounds, 0.33% hits;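 active = mean inhibition over replicate wells above about 20%, limit read from the data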;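 also: 0% = compound-free wells with enzyme and 100% = wells lacking proteasome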
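Assay system: Proteasome-bound UCH37. Buffer or medium: pH 7.4 Tris-HCl (50 mM) with ovalbumin, ATP-MgCl2, DTT. Incubation: 30 min preincubation with enzyme, 25 min cleavage at room temperature. Measured by: fluorescence, ex 355 nm, em 460 nm. Read-out basis: percent inhibition. Control set: wells without proteasome as full block, compound-free enzyme plus substrate as uninhibited.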
ALR inh – blocks human ALR sulfhydryl oxidase activity. purified ALR, DTT oxidation, H2O2 HRP-luminol luminescence. 290,000 compounds, 3.8% hits. inhibition, % (concentration not given with the values). P55789;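 active = mean replicate inhibition above about 79%, with every replicate also reaching it, limit read from the data; inconclusive = only one of the two criteria met; inactive = mean below limit and not every replicate reaching it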
NALP1 inh – NALP1 inhibition; S. cerevisiae NALP1/ASC/caspase-1 growth, X-gal OD620, 72 h; inhibition, % at 10 µM; 280,000 compounds, 0.61% hits; in the data active = inhibition mostly above about 24%, no sharp cut-off; inactive = mostly below about 32%
Calb FLC – affects C. albicans growth with fluconazole. C. albicans CaCi-2 + fluconazole, Alamar Blue growth, 48 h. growth inhibition, % (concentration not given with the values). 300,000 compounds, 0.57% hits;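 active = growth inhibition above about 58% in most replicates, limit read from the data, passing the limit was not always enough; inconclusive = exactly half the replicates above a set limit; inactive = most replicates below a set limit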;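 also: all wells also contain fluconazole at 8 µg/ml as a sub-toxic cotreatment; 0% = median of DMSO wells and 100% = median of geldanamycin control wells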
UCH37 reconfirm – UCH37 Ub-AMC cleavage inhibition, confirmed. shares compounds with UCH37 DUB inh. Proteasome-bound UCH37, Ub-AMC cleavage fluorescence. inhibition, % at 20 µM. 480 compounds, 27% hits;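 active = average inhibition over replicates above about 50%, so the earlier screening hit is confirmed, limit read from the data; inactive = the rest, counted as false positives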;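 also: based on cleavage rate fitted by regression over a 30 min kinetic read; 0% = proteasome plus Ub-AMC and 100% = Ub-AMC without proteasome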
* hit, by the source's call; ? = inconclusive; nt = no result shown.

SMILES | NLRP3 yeast inh | ATG4B inhibitor | UCH37 DUB inh | ALR inh | NALP1 inh | Calb FLC | UCH37 reconfirm
Cc1oc2c(c1C(=O)c1ccccc1)C(=O)C(=O)c1ccccc1-2 | 16.2 | 13.2 | 49.2* | 20.5 | 6.9 | 2.9 | 32.6
CS(=O)(=O)c1ccc(S(=O)CC(=O)OCc2ccccc2)c([N+](=O)[O-])c1 (configuration not stated) | nt | -20.9 | 43.6* | nt | -2.5 | 63.8 | 21.6
CCN(CC)S(=O)(=O)c1cccc(C(=O)NN=Cc2ccc([N+](=O)[O-])o2)c1 | nt | nt | 3.4 | nt | nt | nt | nt
CCOC(=O)CC1=NN(c2ccccc2)C(=O)/C1=C\c1ccc(OC)cc1OC | -11.0 | -1.9 | 35.5* | -16.5 | -0.1 | 39.4 | -2.7
CCOc1cc(C=NNC(=O)c2cccs2)cc([N+](=O)[O-])c1O | nt | nt | 29.7* | nt | nt | nt | 39.7
CC(C)(C)c1cc[n+](C2=C([O-])c3ccccc3C(=O)/C2=N\S(=O)(=O)c2cccs2)cc1 | 18.3 | 20.1 | 49.7* | -24.9 | 3.1 | 57.0 | 57.9*
O=S(=O)(Nc1ccc(NS(=O)(=O)c2ccccc2)c(Cl)c1)c1ccccc1 | nt | -0.3 | 4.0 | nt | nt | nt | nt
O=C1C(O)=C(O)C(=O)c2ccccc21 | 4.8 | -15.0 | 72.5* | 41.5 | nt | nt | -37.7
O=C1Nc2c(Cl)cc(Cl)cc2C1=O | nt | 14.7 | 62.2* | nt | nt | nt | 74.6*
Cc1cccc(NC(=S)NNc2ncc(C(F)(F)F)cc2Cl)c1 | 8.2 | -5.7 | 2.7 | 7.5 | 8.9 | ? | nt
O=C1c2ccccc2C(=O)c2[nH]c(=O)[nH]c21 | 21.6 | 6.5 | 41.4* | nt | 1.9 | 46.5 | 47.9
C[C@H](NC(=O)c1nc[nH]c1C(=O)N[C@@H](C)C(=O)OC(C)(C)C)C(=O)OCc1ccccc1 | 21.2 | -6.2 | 35.3* | nt | 3.9 | 3.4 | -29.9
O=C(CCn1cnc(-c2ccccc2)c1-c1ccccc1)NN=Cc1ccccc1O | nt | nt | -7.1 | nt | nt | nt | nt
Cc1ccc(S(=O)(=O)N2CCOCC2)cc1NC(=O)CN1CCN(C)CC1 | 20.2 | -8.0 | 0.3 | -3.1 | nt | nt | nt
CCOC(=O)c1c(C)oc2c1C(=O)c1ccccc1C2=O | -3.8 | -13.5 | 27.8* | -27.5 | 4.8 | nt | 29.0
Cc1ccccc1NS(=O)(=O)c1cc(C(=O)NCCC2=CCCCC2)ccc1C | 15.0 | -1.9 | 39.8* | -2.0 | 5.0 | 28.6 | 41.4
CCOC(=O)c1sc2nc3c(SCC(=O)O)cc(C(=O)c4ccccc4O)cn3c(=O)c2c1C | 4.8 | 13.3 | nt | 7.7 | -8.4 | 5.4 | nt
O=C(NNC(=S)NCc1ccccc1)c1ccccc1OC(F)F | 3.4 | -2.2 | 4.1 | 33.3 | 6.8 | 13.8 | nt
COc1ccc(NC(=O)/C(C#N)=C\c2ccc(N3CCOCC3)o2)cc1 | 38.3 | -11.9 | 27.2* | 79.6* | 7.0 | 103.1* | 14.2
O=C(O)CN1C(=O)/C(=C\c2ccccc2OCc2ccc(Cl)cc2Cl)SC1=S | 22.6 | 37.1 | 26.2* | 86.8* | 5.0 | 30.2 | 54.2*
Cc1ccc(C=NNC(=O)C(C)Oc2ccccc2[N+](=O)[O-])s1 (configuration not stated) | nt | nt | 5.7 | nt | nt | nt | nt
O=C(NCCC1=CCCCC1)c1ccc(Br)o1 | -16.8 | -8.2 | 82.6* | nt | 1.2 | 13.9 | 90.5*
Cn1nc(C(F)(F)F)c(C=NOC(=O)c2ccccc2)c1SCc1ccccc1Cl | nt | nt | 3.0 | nt | nt | nt | nt
O=[N+]([O-])c1cc(C=NOCc2c(Cl)cccc2Cl)ccc1N1CCOCC1 | nt | nt | 3.3 | nt | nt | nt | nt
CC(=O)C1=C(C)OC2(O)c3ccccc3C(=O)C12O (configuration not stated) | 15.3 | -2.3 | 77.4* | 28.2 | -7.8 | 34.6 | 70.6*
O=C1C2C3CCCC3=C3CCCC3C2C(=O)N1c1ccc(Cl)cc1 (configuration not stated) | -3.8 | -2.0 | 63.1* | 8.1 | 9.7 | -3.7 | 75.0*
COc1ccccc1C=NNC(=O)CC(=O)NC1CCCCC1 | nt | nt | 0.1 | nt | nt | nt | nt
NC(=O)CSc1nc2cc(Cl)ccc2c(=O)n1C1CCCCC1 | 7.7 | 4.2 | 2.6 | 4.7 | 17.0 | 4.4 | nt
COc1ccc(NC(=S)Nc2ccc3nsnc3c2)cc1 | 8.8 | -7.6 | 40.5* | 6.4 | 22.5 | -17.4 | 35.9
CCC(=O)N(C)CCc1cc2c(c(OC)c1C=NNS(=O)(=O)c1ccc(C)cc1)OCO2 | nt | nt | 3.1 | nt | nt | nt | nt
